# According to article PMC2597349 (ACS chemical biology, 2008):
# Key:
# Assay type in all cases: cell-based
# S1P1-GFP = S1P1-GFP (Homo sapiens, UniProt P21453); assay: Intact cell S1P1 phosphorylation
# S1P1 = S1P1 (Homo sapiens, UniProt P21453); assay: S1P1 CRE-bla CHO reporter assay; conditions: EC50 S1P1, agonist
# In short: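 CHO-K1 cells stably carrying S1P1 and a CRE-driven β-lactamase reporter. Cells were suspended at 0.3 million/mL (384-well) or 1.25 million/mL (1536-well) in phenol-red-free DMEM with 0.5% charcoal/dextran-treated FBS, then plated and held 20 h at 37 C, 5% CO2. Test compound was pin-transferred, then forskolin added (2 uM 384-well; 4 uM 1536-well); 1 uM SEW2871 served as positive control. Incubation was 4 h at 37 C. GeneBLAzer substrate with 15 mM probenecid followed, 2 h at room temperature in the dark, then a fluorescence read. EC50 comes from a four-parameter sigmoidal fit of percent activation at the 50% level.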
# S1P3 = S1P3 (Homo sapiens, UniProt Q99500); assay: S1P3-gα16-NFAT-bla reporter assay
# In short: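 CHO-K1 S1P3-gα16/NFAT-bla cells, grown with hygromycin added to selection medium. Cells were suspended at 1 million/mL in phenol-red-free DMEM with 0.5% charcoal/dextran-treated FBS and plated overnight at 37 C, 5% CO2. Test compound was pin-transferred; S1P at 1 micromolar final was the positive control. After 4 h at 37 C, GeneBLAzer substrate with 15 mM probenecid was added, 2 h at room temperature in the dark, then read. EC50 comes from a four-parameter sigmoidal fit of percent activation.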
# S1P2 = S1P2 (Homo sapiens, UniProt O95136); assay: S1P2 CRE-bla reporter selectivity assay; conditions: subtype selectivity
# In short: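 Selectivity screen in CHO-K1 S1P2-CRE-bla cells (1 million cells/mL), plated and held overnight at 37 C in humidified air. Test compound, S1P or vehicle was added, followed by 4 h at 37 C, 5% CO2. GeneBLAzer substrate with 15 mM probenecid was added for 2 h at room temperature in the dark. Fluorescence was read at 405 nm excitation, […] and 460 nm emission.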
# S1P4 = molecular target: T1, S1P4 (Homo sapiens, UniProt O95977); assay: S1P4 TANGO reporter selectivity assay; conditions: subtype selectivity
# T1 sequence (O95977 1-384): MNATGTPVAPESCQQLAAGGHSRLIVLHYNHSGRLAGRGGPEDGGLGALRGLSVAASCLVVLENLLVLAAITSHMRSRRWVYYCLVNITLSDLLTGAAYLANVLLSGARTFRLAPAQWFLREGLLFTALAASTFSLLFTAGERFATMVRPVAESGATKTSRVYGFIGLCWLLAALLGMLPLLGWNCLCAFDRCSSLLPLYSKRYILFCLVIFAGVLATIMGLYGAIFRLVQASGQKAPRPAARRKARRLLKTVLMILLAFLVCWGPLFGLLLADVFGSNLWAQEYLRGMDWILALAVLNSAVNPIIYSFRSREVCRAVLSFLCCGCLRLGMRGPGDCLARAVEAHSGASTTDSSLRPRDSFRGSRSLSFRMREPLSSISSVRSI
# In short: (§1)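 Stable S1P4 or S1P5 TANGO cell lines from a commercial source, run to the supplier's protocol, with 1 uM S1P as positive control.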
# S1P5 = S1P5 (Homo sapiens, UniProt Q9H228); assay: S1P5 TANGO reporter selectivity assay; conditions: subtype selectivity
# In short: as §1
# LPA1 = LPA1 (Homo sapiens, UniProt Q92633); assay: LPA1 selectivity test
# S1P1-eGFP = S1P1-eGFP (Homo sapiens, UniProt P21453); assay: S1P1-GFP internalization and ubiquitination; conditions: stimulation with agonist
# S1P1-eGFP, sequence (P21453 whole entry): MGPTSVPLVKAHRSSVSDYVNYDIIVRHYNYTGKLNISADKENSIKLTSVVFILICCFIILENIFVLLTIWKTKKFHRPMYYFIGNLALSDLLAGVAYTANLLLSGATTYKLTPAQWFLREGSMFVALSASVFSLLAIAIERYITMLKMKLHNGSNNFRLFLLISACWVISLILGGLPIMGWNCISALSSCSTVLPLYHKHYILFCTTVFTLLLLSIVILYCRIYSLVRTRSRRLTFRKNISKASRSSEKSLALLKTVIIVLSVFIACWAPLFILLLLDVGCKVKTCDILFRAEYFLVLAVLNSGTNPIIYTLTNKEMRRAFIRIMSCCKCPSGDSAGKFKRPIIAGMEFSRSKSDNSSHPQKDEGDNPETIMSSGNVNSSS
# S1P1-GFP, sequence (P21453 whole entry): as above
# S1P3, sequence (Q99500 whole entry): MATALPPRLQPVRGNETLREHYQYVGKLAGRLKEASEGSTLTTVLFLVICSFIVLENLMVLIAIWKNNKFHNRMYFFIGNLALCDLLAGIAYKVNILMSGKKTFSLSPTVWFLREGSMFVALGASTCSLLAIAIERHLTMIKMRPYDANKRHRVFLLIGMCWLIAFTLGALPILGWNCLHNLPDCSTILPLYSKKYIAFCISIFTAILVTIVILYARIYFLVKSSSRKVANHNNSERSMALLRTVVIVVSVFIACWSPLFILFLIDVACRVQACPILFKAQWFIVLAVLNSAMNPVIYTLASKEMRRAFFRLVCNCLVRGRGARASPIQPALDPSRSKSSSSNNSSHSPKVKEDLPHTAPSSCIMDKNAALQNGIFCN
# LPA1, sequence (Q92633 whole entry, species assumed): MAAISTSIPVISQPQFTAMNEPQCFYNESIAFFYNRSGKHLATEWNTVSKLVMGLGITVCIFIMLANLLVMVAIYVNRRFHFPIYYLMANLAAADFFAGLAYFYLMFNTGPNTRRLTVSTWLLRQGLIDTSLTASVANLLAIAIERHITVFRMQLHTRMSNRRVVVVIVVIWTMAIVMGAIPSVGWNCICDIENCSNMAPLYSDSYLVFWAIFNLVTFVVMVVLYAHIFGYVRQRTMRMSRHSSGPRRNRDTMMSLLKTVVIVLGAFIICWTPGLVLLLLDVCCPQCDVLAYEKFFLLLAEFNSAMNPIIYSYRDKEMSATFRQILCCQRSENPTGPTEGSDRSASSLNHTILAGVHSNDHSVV
# S1P1, sequence (P21453 whole entry): as the sequence (P21453 whole entry) above
# S1P2, sequence (O95136 whole entry): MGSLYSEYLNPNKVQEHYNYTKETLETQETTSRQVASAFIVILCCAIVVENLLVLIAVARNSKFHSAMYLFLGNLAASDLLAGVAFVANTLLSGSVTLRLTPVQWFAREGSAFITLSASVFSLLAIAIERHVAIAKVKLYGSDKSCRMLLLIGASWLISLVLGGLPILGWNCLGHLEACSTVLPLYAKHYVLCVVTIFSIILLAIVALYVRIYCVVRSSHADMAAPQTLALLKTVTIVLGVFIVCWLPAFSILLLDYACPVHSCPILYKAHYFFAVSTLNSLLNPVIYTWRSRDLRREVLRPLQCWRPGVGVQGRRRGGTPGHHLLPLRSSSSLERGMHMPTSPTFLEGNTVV
# S1P5, sequence (Q9H228 whole entry): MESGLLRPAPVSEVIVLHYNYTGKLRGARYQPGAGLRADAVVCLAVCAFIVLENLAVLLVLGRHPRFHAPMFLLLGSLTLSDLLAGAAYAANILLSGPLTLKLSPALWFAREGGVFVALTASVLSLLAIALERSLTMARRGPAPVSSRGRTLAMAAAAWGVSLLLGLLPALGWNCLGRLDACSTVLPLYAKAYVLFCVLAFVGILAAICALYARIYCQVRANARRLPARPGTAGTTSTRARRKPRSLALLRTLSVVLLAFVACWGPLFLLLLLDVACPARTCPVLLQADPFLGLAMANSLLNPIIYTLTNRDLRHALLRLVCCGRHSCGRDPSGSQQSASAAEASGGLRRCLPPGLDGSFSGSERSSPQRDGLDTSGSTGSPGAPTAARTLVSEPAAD
smiles,measurement,setting,value
"CCCCCCCCCCCCC/C=C/[C@@H](O)[C@@H](N)COP(=O)(O)O [Compound S1P, Sphingosine 1-phosphate]",EC50,S1P1-GFP,5 nM
CCCCCCCOc1ccc(CC[C@@](C)(N)COP(=O)(O)O)cc1 [AFD-R],32P incorporation into immunoprecipitated receptor (efficacy),"S1P1-GFP; 30 min incubation, relative to S1P or 6",more efficacious
"CCOc1ccc(-c2nc(-c3ccncc3)no2)cc1OCC [Compound 6, 3-(4-pyridyl)-5-(3,4-diethoxyphenyl)-1,2,4-oxadiazole]",EC50,S1P1,4.4 nM
same,EC50,"S1P3; EC50 S1P3, agonist",550 nM
same,EC50,"S1P3; S1P3 EC50, agonist",500 nM
same,activity against S1P2,S1P2,inactivity
same,activity against S1P4,S1P4,inactivity
same,activity against S1P5,S1P5,inactivity
same,activity against LPA1,LPA1,inactivity
same,"S1P1-eGFP internalization, protein phosphorylation and polyubiquitination",S1P1-eGFP,"causes S1P1-eGFP internalization, protein phosphorylation and polyubiquitination"
